Test results as given in PubChem BioAssay AID493091 (Sanford-Burnham Center for Chemical Genomics, 2011).
The whole screen tested about 340,000 compounds, of which about 3,000 (0.88%) were called active. The sample as a whole holds a higher share of actives than the screen did. Values without a mark were called inactive.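 The calls were made as follows: active = inhibition above about 50% at 20 µM (limit read from the data); inactive = the rest.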

The compounds below were run against Carboxy-terminal domain RNA polymerase II polypeptide A small phosphatase 1 (Homo sapiens) (UniProt Q9GZU7) (assay: inhibition of human SCP1 dephosphorylation activity – biochemical, colorimetric, uHTS, primary screen (AID 493091;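 also: plate controls were DMSO wells with enzyme for no effect and wells lacking enzyme for full effect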)). Conditions: Recombinant Scp1, phosphopeptide, malachite green phosphate absorbance; at 20 µM; stronger effect = higher value.
Chain of Carboxy-terminal domain RNA polymerase II polypeptide A small phosphatase 1 (Homo sapiens) (Q9GZU7 76-261 limits assumed): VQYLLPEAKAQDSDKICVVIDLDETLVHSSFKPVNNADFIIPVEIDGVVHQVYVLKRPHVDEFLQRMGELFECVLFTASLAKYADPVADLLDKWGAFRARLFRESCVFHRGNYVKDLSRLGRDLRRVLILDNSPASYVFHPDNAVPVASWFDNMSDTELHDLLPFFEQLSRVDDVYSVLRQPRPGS
How it was run: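 Test system: SCP-1 phosphatase catalytic domain, residues 76-261; measured by: colorimetric phosphate reagent with accelerator and stabiliser, absorbance at 630 nm; timing: enzyme reaction 45 min at room temperature, colour 5 min, stabilisation 30 min; also added: Phosphorylated 17-residue peptide substrate; compound dosing: one concentration, 20 µM, with 1.0% DMSO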

Compound	inhibition
COC(=O)c1ccc(-c2c(-c3ccccc3)ncc3cc(OC)c(OC)cc23)cc1	66.9% (active)
COc1cccc(CC(=O)OCC(=O)NCc2ccc3c(c2)OCO3)c1	64.5% (active)
CC1CCN(C(=O)Cn2nnnc2CN2CCOCC2)CC1	-6.52%
C[C@]1(C(=O)NCCc2c[nH]c3ccccc23)C=C[C@@H](Cc2ccccc2)N1C(=O)c1ccccc1	-5.17%
O=C(NCc1ccccn1)C1CCN(S(=O)(=O)c2ccc(Br)cc2)CC1	3.99%
Brc1ccc(-c2nnc(-c3ccccc3)o2)o1	2.87%
O=C(NNS(=O)(=O)c1ccc([N+](=O)[O-])cc1)C1CCCCC1	-6.14%
O=C(/C=C/c1cccc([N+](=O)[O-])c1)NCCSCc1ccco1	-5.27%
N/C(=N\OC(=O)Cc1ccccc1[N+](=O)[O-])c1ccc(Br)cc1	-4.88%
CC(C)CCN1CCC(C)(NC(=O)c2ccccc2)C1=O (stereo not drawn)	5.05%
COCCC(=O)N1CCC(Oc2ccc(C(=O)NCc3ccon3)cc2)CC1	-1.77%
COc1ccc2[nH]c3c(C)c4cc[n+](C)cc4c(C)c3c2c1	64.5% (active)
Cc1ccc(OCCC(=O)OCC(=O)N2c3ccccc3NC(=O)C2(C)C)cc1	3.3%
COc1ccc(OCc2cc(C(=O)NCC3(C)COC3)no2)c(Cl)c1	-1.65%
Cc1ccc(Cc2nnc(SCC(=O)Nc3ccccc3C)[nH]c2=O)cc1	16.3%
C[C@@H]1CN([C@H](C)CO)C(=O)c2cc(NC(=O)NC3CCCCC3)ccc2O[C@H]1CN(C)S(C)(=O)=O	-8.19%
O=C(COC(=O)CSc1ccccc1)Nc1ccc(F)cc1F	-2.71%
CCOC(=O)c1cc2occc2n1CC(=O)N1CCN(C(=O)c2ccco2)CC1	-2.95%
CCN(CC)c1ccc(C(=O)NNC(=O)CCc2nc3ccccc3c(=O)[nH]2)cc1	-4.7%
CC(C)=CCN1CCN(Cc2cc3ccccc3[nH]2)CC1CCO (stereo not drawn)	-3.55%
C[C@H](NC(=O)C1CC(=O)N(c2ccc3c(c2)OCO3)C1)C(=O)NCc1ccco1 (stereo partly drawn)	-2.53%
NC(=O)CCN1CCN(S(=O)(=O)/C=C/c2ccccc2)CC1	5.89%
Cc1ccc(S(=O)(=O)Nc2ccc3c(c2)C(=O)N([C@H](C)CO)C[C@@H](C)[C@@H](CN(C)C(=O)Nc2cccc4ccccc24)O3)cc1	59.1% (active)
CC(=O)c1cccc(NC(=O)N2CCCC2C(=O)NCCc2ccccc2)c1 (stereo not drawn)	-7.73%

Compound	inhibition
O=C(COC(=O)c1cnc(Cl)c(Cl)c1)NCc1ccco1	53.3% (active)
CC(=O)NNC(=O)c1csc(Cc2c(Cl)sc3ccc(Cl)cc23)n1	-4.25%
CN(c1ccccc1)S(=O)(=O)c1ccc(Cl)c(C(=O)OCC(=O)N2CCOCC2)c1	-10.4%
O=C(COC(=O)c1ccc(F)cc1F)Nc1ncccn1	87% (active)
CC(C)NC(=O)NC(=O)COC(=O)c1ccc(NC(=O)CC#N)cc1	-2.24%
Nn1c(SCC(=O)Nc2nccs2)nnc1-c1ccco1	1.62%
Cc1ccc(CNC(=O)Cn2cnc3c(NCc4ccccc4)ncnc32)o1	1.29%
COc1ccc(CNS(=O)(=O)c2cc(-c3cc(C)no3)ccc2C(C)C)cc1	-11%
CC(C)OC(=O)CN1CCN(c2ccc(Cl)cc2)CC1	4.48%
COc1cc(C2C3=C(CCCC3=O)OC3=C2C(=O)CCC3)ccc1OCC(=O)Nc1ccccc1	4.63%
COc1cc(SC)ccc1C(=O)NNC(=O)C1COc2ccccc2O1 (stereo not drawn)	55.9% (active)
O=C(CCNC(=O)c1ccccc1Cl)NN=Cc1ccco1	10.6%
CN(C(=O)COC(=O)Cc1ccccc1[N+](=O)[O-])C1CCS(=O)(=O)C1 (stereo not drawn)	1.98%
CCOc1ccc(S(=O)(=O)N/N=C(\C)c2ccc(Cl)c(Cl)c2Cl)cc1	-6.85%
Cc1cc(=O)oc2c1c(C)nn2-c1ccc(Cl)cc1	-6.94%
Oc1[nH]c2ccccc2c1N=Nc1c(F)c(F)c(F)c(F)c1F	-10.4%
O=S(=O)(Nc1ccc(O)c2ccccc12)c1ccc(OC(F)(F)F)cc1	-14.4%
N#CCc1c(C#N)c(N)nc(N2CCCC2)c1C#N	-4.92%
CCOc1ccccc1Nc1nnc(SCC(=O)NCC2CCCO2)s1 (stereo not drawn)	-9.59%
COc1ccccc1CCC(=O)OCC(=O)N1CCN(S(=O)(=O)c2ccc(C)cc2C)CC1	-11.1%
Cc1ccccc1C1CC(c2cccs2)=NN1S(C)(=O)=O (stereo not drawn)	4.93%
O=C(Nc1cccnc1)c1cc([N+](=O)[O-])ccc1Cl	-5.04%
C/C=C\C=C\C(=O)N1CC2(CC(c3cccc(NC(=O)/C(C)=C\C)c3)=NO2)C[C@H]1C(N)=O (stereo partly drawn)	34.8%
Cc1c(CCC(=O)O)c(=O)oc2cc3occ(-c4ccccc4)c3cc12	-18.2%

Compound	inhibition
COc1ccc(/C=C/CN2CCCC(C(=O)c3cc(F)ccc3F)C2)cc1 (stereo not drawn)	-4.6%
Cc1nn(-c2cc(Cl)ccc2N)c(=O)c2ccccc12	60.1% (active)
CC[n+]1c(C)n(-c2ccccc2)c2ccc(NC(C)=O)cc21	59.6% (active)
CCOc1ccc(OCC)c(NC(=O)CCS(=O)(=O)c2ccc(C)cc2)c1	-14.2%
CCc1ccc(NC(=O)CS(=O)CC(=O)NCCCc2ccccc2)cc1 (stereo not drawn)	93.4% (active)
O=C(Nc1ccc(-c2ccc3nncn3n2)cc1)C1CCCCC1	-12.9%
CC(C)CCN1CCN=C1N(C)C	0.8%
CC(C)c1cc(NCc2ccccn2)n2c(nc3ccccc32)c1C#N	-0.31%
COc1ccc(OCC(=O)NNC(=O)c2ccc(-c3ccccc3)cc2)cc1	69.9% (active)
COc1ccc(N2C(=O)C(CC(=O)Nc3ccc(F)cc3)N(CCc3cccs3)C2=O)cc1 (stereo not drawn)	0.58%
COc1ccc(N2CCN(C(=O)CSc3nnc4ncccn34)CC2)cc1	-6.4%
Cc1ccnc(NS(=O)(=O)c2ccc(NC(=O)c3oc4ccccc4c3C)cc2)n1	-7.13%
COc1cccc2sc(N(CCCN(C)C)C(=O)C(c3ccccc3)c3ccccc3)nc12	59.4% (active)
Cc1nnc(CN(C)Cc2cn[nH]c2-c2ccc(-c3ccccc3)cc2)o1	-5.39%
COc1cccc(NC(=O)CCNS(=O)(=O)c2ccc3c(c2)oc(=O)n3C)c1	6.79%
COc1ccc2[nH]c(=S)cc(C)c2c1	-4.32%
CSc1nnc(SCc2nc3sc(C(=O)O)c(C)c3c(=O)[nH]2)s1	74% (active)
Cc1cc(C)n(CCNCc2c(C(=O)N3C[C@@H](C)O[C@@H](C)C3)nc3ccc(Cl)cn23)n1	-3.38%
O=C1C(=O)N(c2ccccc2)c2ccccc21	-4.37%
OC1CSc2nc3ccccc3n2C1 (stereo not drawn)	-14.6%
O=C(N/N=C/c1ccco1)c1ccc(C(=O)N/N=C/c2ccco2)o1	83.9% (active)
C=CCOc1c2ccc(C(=O)N(CC)c3ccc(OC)cc3)cc2nn1C	-2.27%
O=C(O)c1ccc(NS(=O)(=O)c2cccc3nsnc23)cc1	-2.95%
COC(=O)C[n+]1cccc2ccccc21	105% (active)

Compound	inhibition
O=C(Nc1ccc(-c2nnc(-c3ccccc3)o2)cc1)c1ccc(Br)o1	73% (active)
O=C(CCn1ccc([N+](=O)[O-])n1)Nc1nccs1	-5.19%
O=C(c1ccccc1F)N1CCN(S(=O)(=O)c2ccc(Br)cc2)CC1	-10.3%
O=C(CN1C(=O)COc2ccc(Cl)cc21)N1CCOCC1	3.98%
CCCn1nc(C(=O)NNC(=O)CCOc2ccccc2OCC)c2ccccc2c1=O	-1.1%
Cc1cccc(NC(=O)c2cc(N3C(=O)CCC3=O)ccc2Cl)n1	-6.1%
Cc1coc2cc3oc(=O)c(CCC(=O)O)c(C)c3cc12	-1.97%
COc1ccc2c(C)c(CCC(=O)NC3CC3)c(=O)oc2c1C	-1.31%
Cc1nn(CC(=O)Nc2ccc3c(c2)OCO3)c(C)c1[N+](=O)[O-]	0.9%
O=C(CSc1ccc(/C=N/NC(=O)c2cccc(F)c2)o1)Nc1ccccc1	-3.74%
Cc1c(OC(C)C(=O)N[C@@H](Cc2ccccc2)C(=O)O)ccc2c3c(c(=O)oc12)CCCC3 (stereo partly drawn)	4.1%
Cc1ccc(C2(C)NC(=O)N(CC(=O)N3CC(=O)Nc4ccccc43)C2=O)cc1 (stereo not drawn)	-4.98%
CC1C(=O)C(C)C(c2ccc(O)cc2)NC1c1ccc(O)cc1 (stereo not drawn)	-7.74%
CN(c1ccccc1)S(=O)(=O)c1cccc(C(=O)NNC(=O)c2ccncc2)c1	-6.19%
O=C1N/C(=C/c2cccn2-c2ccccc2)C(=O)N1c1cccc(Cl)c1	-4.36%
COc1cc(/C=C/C(=O)OCC(=O)NC2CC2)cc(OC)c1OC	8.5%
Cc1ccc(-c2c3c(=O)n(C)c(=O)n(C)c3cn2-n2cnnc2)cc1	-6%
O=C(CN1CCCCC1)NC(=O)Nc1ccccc1F	1.25%
COc1ccccc1C(C)NC(=O)Cc1ccsc1 (stereo not drawn)	1.45%
C[C@H](CO)N1C[C@H](C)[C@@H](CN(C)C(=O)Nc2ccc3c(c2)OCO3)Oc2c(cccc2N(C)C)C1=O	38.7%
CCOc1ccc2nc(N(CCCN(C)C)C(=O)c3ccc(C(=O)c4ccccc4)cc3)sc2c1	65% (active)
